The source of these data is ChEMBL document CHEMBL1149362, “Diphenyl phosphonate inhibitors for the urokinase-type plasminogen activator: optimization of the P4 position” (J Med Chem, 2006).

Assay [1] addresses Urokinase-type plasminogen activator (Homo sapiens, UniProt P00749). The assay can be described thus: Inhibition of human uPA.
A further assay has as its target Plasminogen (Homo sapiens, UniProt P00747). The assay can be described thus: Inhibition of human plasmin. The method, boiled down: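 Plasmin from human plasma, approx. 5 mU, in Tris pH 7.4, with a 15-min 37 °C inhibitor preincubation. […] Initial rate is read at 405 nm, in duplicate, and IC50 is obtained by four-parameter logistic fitting.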
The target of assay [2] is Tissue-type plasminogen activator (Homo sapiens, UniProt P00750). The assay can be described thus: Inhibition of recombinant tPA. The method in brief:
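Recombinant tPA, approx. 5 mU, in Tris pH 8.3, is preincubated with inhibitor for 15 min at 37 °C. S-2288 is then added at 1.25 mM (Km 1 mM). Absorbance change is read at 405 nm, in duplicate, and IC50 comes from a four-parameter logistic fit.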

The nature of assay [3]: Inhibition of bovine trypsin. Further details: species or system Bos taurus. The method, boiled down: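 Bovine trypsin, approx. 5 mU, is preincubated with inhibitor for 15 min at 37 °C. BAPNA substrate is then added at 425 µM (Km 1 mM) in Tris pH 8.2. The pNA release rate is read at 405 nm, duplicate wells, and IC50 comes from a four-parameter logistic fit.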
The next assay deals with Prothrombin (Homo sapiens, UniProt P00734). In words: Inhibition of human thrombin. The method in brief: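 Thrombin from human plasma, approx. 5 mU, in Tris pH 8.3, with a 15-min 37 °C inhibitor preincubation. […] Initial rate is read at 405 nm, duplicates, and IC50 is obtained by four-parameter logistic fitting.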
In assay [4] the target is Coagulation factor X (Bos taurus) (UniProt P00743). The assay can be described thus: Inhibition of bovine F10a at 250 uM.
Coagulation factor X (Bos taurus), sequence (P00743 41-180 limits assumed): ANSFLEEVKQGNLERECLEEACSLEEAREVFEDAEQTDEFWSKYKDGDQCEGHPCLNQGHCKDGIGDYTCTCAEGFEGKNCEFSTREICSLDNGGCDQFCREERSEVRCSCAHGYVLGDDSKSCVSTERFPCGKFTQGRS
Coagulation factor X (Bos taurus), sequence (P00743 234-492 limits assumed): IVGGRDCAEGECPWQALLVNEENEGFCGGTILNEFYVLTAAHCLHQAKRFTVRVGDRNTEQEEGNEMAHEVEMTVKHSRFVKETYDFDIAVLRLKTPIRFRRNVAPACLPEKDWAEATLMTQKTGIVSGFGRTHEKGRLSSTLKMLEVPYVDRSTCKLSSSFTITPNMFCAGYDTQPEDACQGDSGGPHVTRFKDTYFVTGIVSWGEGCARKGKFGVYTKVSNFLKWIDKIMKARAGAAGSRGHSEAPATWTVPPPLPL
The species named for assay [5] is Homo sapiens. The assay can be described thus: Selectivity index, IC50 for recombinant tPA/IC50 for human uPA.
The species named for assay [6] is Homo sapiens. In words: Selectivity index, IC50 for human plasmin/IC50 for human uPA.
For assay [7], the target named is Thrombin and urokinase-type plasminogen activator (Homo sapiens) (UniProt P00734+P00749). The assay can be described thus: Selectivity index, IC50 for human thrombin/IC50 for human uPA. Type of assay: protein assay.
A short description of assay [8]: Selectivity index, IC50 for bovine trypsin/IC50 for human uPA.
The nature of assay [9]: Selectivity index, IC50 for bovine F10a/IC50 for human uPA.
Another assay concerns the target Coagulation factor X (Bos taurus, UniProt P00743). In words: Inhibition of bovine F10a.

Tissue-type plasminogen activator, sequence (P00750 whole entry): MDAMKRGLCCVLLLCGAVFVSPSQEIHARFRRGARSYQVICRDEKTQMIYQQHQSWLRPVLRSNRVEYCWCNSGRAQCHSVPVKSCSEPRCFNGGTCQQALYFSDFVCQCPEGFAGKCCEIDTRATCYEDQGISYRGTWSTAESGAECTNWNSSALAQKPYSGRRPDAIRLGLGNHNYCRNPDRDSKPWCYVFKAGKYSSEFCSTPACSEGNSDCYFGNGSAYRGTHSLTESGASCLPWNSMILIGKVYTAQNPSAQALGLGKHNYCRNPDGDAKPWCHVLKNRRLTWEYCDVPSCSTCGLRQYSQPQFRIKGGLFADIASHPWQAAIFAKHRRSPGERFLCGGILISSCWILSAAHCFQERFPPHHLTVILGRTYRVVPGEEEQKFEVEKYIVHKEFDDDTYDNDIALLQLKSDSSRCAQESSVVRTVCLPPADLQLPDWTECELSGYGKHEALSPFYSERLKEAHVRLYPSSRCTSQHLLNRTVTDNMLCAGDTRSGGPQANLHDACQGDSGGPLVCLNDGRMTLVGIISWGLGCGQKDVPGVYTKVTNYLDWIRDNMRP
Plasminogen, sequence (P00747 97-580 limits assumed): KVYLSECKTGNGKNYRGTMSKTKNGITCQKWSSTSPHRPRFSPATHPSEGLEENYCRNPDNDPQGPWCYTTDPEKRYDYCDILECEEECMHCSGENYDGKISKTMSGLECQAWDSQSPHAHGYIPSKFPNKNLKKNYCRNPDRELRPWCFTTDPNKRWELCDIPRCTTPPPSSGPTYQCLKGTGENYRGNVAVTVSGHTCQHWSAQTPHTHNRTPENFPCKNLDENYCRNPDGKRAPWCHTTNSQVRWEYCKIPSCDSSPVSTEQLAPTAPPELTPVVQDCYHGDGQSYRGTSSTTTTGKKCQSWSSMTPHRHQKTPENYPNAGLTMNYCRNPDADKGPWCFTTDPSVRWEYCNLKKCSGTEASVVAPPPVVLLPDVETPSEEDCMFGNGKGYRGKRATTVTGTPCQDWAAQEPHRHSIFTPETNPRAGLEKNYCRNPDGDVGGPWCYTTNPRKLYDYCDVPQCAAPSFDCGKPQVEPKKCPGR
Plasminogen, sequence (P00747 581-810 limits assumed): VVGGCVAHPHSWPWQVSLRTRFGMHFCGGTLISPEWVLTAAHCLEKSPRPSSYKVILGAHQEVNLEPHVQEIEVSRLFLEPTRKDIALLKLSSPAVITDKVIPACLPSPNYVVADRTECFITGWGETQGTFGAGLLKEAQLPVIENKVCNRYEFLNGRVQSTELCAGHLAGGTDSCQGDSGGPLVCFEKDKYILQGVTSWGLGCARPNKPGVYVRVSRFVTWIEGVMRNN
Coagulation factor X, sequence (P00743 41-180 limits assumed): as the sequence (P00743 41-180 limits assumed) above
Coagulation factor X, sequence (P00743 234-492 limits assumed): as the sequence (P00743 234-492 limits assumed) above

Usually IC50 stands for the concentration at which inhibition is half-maximal. One may read the inhibition as how much of the control response was suppressed. On to `Cc1cccc(C)c1C(=O)N[C@H](CO)C(=O)N[C@@H](C)C(=O)NC(Cc1ccc(NC(=N)N)cc1)P(=O)(Oc1ccccc1)Oc1ccccc1` (some centres undefined), for which the IC50 in assay [1] is 0.006 µM; against Plasminogen it was 4.2 µM; in [2], 3.6 µM; in assay [3], 0.22 µM; at Prothrombin, 6.3 µM. This molecule returned an inhibition in assay [4] of 62%. In addition, the Selectivity index was 600 in the assay listed under Homo sapiens [5], 700 in the assay filed under Homo sapiens [6], 1000 in assay [7] and 40 in [8].
Consider `C[C@H](NC(=O)[C@@H](CO)NS(=O)(=O)c1cccs1)C(=O)NC(Cc1ccc(NC(=N)N)cc1)P(=O)(Oc1ccccc1)Oc1ccccc1` (some centres undefined), for which the IC50 in assay [3] was 0.098 µM. Moreover, the inhibition in assay [4] was found to be 68%. In addition, the Selectivity index came out at 2300 in the assay listed under Homo sapiens [5], 1000 in the assay filed under Homo sapiens [6], 2800 in [7] and 65 in assay [8].
In turn, `C[C@H](NC(=O)[C@@H](CO)NC(=O)c1ccccc1)C(=O)NC(Cc1ccc(NC(=N)N)cc1)P(=O)(Oc1ccccc1)Oc1ccccc1` (some centres undefined) came in with an IC50 in assay [3] of 0.4 µM. This molecule also showed an inhibition in assay [4] of 45%. Further, the Selectivity index in the assay filed under Homo sapiens [5] came to 3000; in the assay filed under Homo sapiens [6], 3000; in assay [7], 5400; in assay [8], 80.
In the case of `C[C@H](NC(=O)[C@@H](CO)NC(=O)OCc1ccccc1)C(=O)NC(Cc1ccc(N=C(N)N)cc1)P(=O)(Oc1ccccc1)Oc1ccccc1` (some centres undefined), the IC50 in [1] was 0.0043 µM; at Plasminogen, 2 µM; in [2] it was 4.6 µM; against Prothrombin, 20 µM.
As to `Cc1ccccc1C(=O)N[C@H](CO)C(=O)N[C@@H](C)C(=O)NC(Cc1ccc(NC(=N)N)cc1)P(=O)(Oc1ccccc1)Oc1ccccc1` (some centres undefined), the IC50 in assay [1] turned out to be 0.005 µM; against Plasminogen it was 7.2 µM; in [2], 5.5 µM; in assay [3], 0.14 µM; against Prothrombin it was 15.9 µM. In [4], this molecule came in with an inhibition of 57%. Further, the Selectivity index in the assay filed under Homo sapiens [5] came out at 1100; in the assay filed under Homo sapiens [6], 1400; in assay [7] it was 3200; in [8], 30.
Turning to `Cc1ccc(C(=O)N[C@H](CO)C(=O)N[C@@H](C)C(=O)NC(Cc2ccc(NC(=N)N)cc2)P(=O)(Oc2ccccc2)Oc2ccccc2)cc1` (some centres undefined), the IC50 amounted to 0.007 µM in assay [1]; 5 µM against Plasminogen; 16 µM in assay [2]; 0.16 µM in assay [3]; 67 µM against Prothrombin. Also, the inhibition in [4] was found to be 53%. Moreover, the Selectivity index in the assay listed under Homo sapiens [5] stood at 2300; in the assay filed under Homo sapiens [6] it was 700; in assay [7] it was 9600; in assay [8], 23.
For the molecule `C[C@H](NC(=O)[C@@H](CO)NC(=O)C1C2CC3CC(C2)CC1C3)C(=O)NC(Cc1ccc(NC(=N)N)cc1)P(=O)(Oc1ccccc1)Oc1ccccc1` (some centres undefined), the IC50 in assay [1] is 0.008 µM; at Plasminogen it was 5 µM; in assay [2], 8.6 µM; in assay [3], 0.16 µM; against Prothrombin, 6 µM. This molecule registered an inhibition in assay [4] of 62%. Also, the Selectivity index in the assay filed under Homo sapiens [5] worked out at 1000; in the assay filed under Homo sapiens [6] it was 600; in assay [7], 750; in [8], 20.
`C[C@H](NC(=O)[C@@H](CO)NS(=O)(=O)c1cccs1)C(=O)NC(Cc1ccc(N=C(N)N)cc1)P(=O)(Oc1ccccc1)Oc1ccccc1` (some centres undefined): the half-inhibitory concentration (IC50) in assay [1] is 0.0015 µM; against Plasminogen, 1.54 µM; in assay [2], 3.4 µM; against Prothrombin, 4.3 µM.
Consider `C[C@H](NC(=O)[C@@H](CO)NS(=O)(=O)c1ccc(C#N)cc1)C(=O)NC(Cc1ccc(N=C(N)N)cc1)P(=O)(Oc1ccccc1)Oc1ccccc1` (some centres undefined), for which the IC50 in assay [1] was 0.0062 µM; at Plasminogen, 0.9 µM; in assay [2], 6.6 µM; at Prothrombin, 7.5 µM.
In assay [3], `Cc1cccc(C(=O)N[C@H](CO)C(=O)N[C@@H](C)C(=O)NC(Cc2ccc(NC(=N)N)cc2)P(=O)(Oc2ccccc2)Oc2ccccc2)c1` (some centres undefined) showed an IC50 of 0.16 µM. For the same molecule, in assay [4], the inhibition turned out to be 56%. The Selectivity index in the assay listed under Homo sapiens [5] is 4000; in the assay listed under Homo sapiens [6], 1800; in assay [7] it was 7700; in assay [8], 40.
Take `C[C@H](NC(=O)[C@@H](CO)NC(=O)OCc1ccccc1)C(=O)NC(CCCN=C(N)N)P(=O)(Oc1ccccc1)Oc1ccccc1` (some centres undefined): the Selectivity index in the assay filed under Homo sapiens [5] is 40; in the assay filed under Homo sapiens [6] it was 300; in [7], 8; in [9], 1100.
In the case of `C[C@H](NC(=O)[C@@H](CO)NS(=O)(=O)c1cccc2ccccc12)C(=O)NC(Cc1ccc(NC(=N)N)cc1)P(=O)(Oc1ccccc1)Oc1ccccc1` (some centres undefined), the IC50 in assay [3] came to 0.28 µM. The Selectivity index in the assay filed under Homo sapiens [5] amounted to 760; in the assay filed under Homo sapiens [6], 155; in assay [7] it was 1000; in assay [9] it was 16600; in [8], 50.
Regarding `Cc1cccc(C(=O)N[C@H](CO)C(=O)N[C@@H](C)C(=O)NC(Cc2ccc(N=C(N)N)cc2)P(=O)(Oc2ccccc2)Oc2ccccc2)c1` (some centres undefined), the IC50 in assay [1] was 0.0044 µM; on Plasminogen, 8 µM; in assay [2], 18 µM; against Prothrombin it was 34 µM.
`C[C@H](NC(=O)[C@@H](CO)NC(=O)c1ccccc1)C(=O)NC(Cc1ccc(N=C(N)N)cc1)P(=O)(Oc1ccccc1)Oc1ccccc1` (some centres undefined): the IC50 came out at 0.005 µM in assay [1], 15 µM on Plasminogen, 15 µM in [2] and 22 µM against Prothrombin.
As for `C[C@H](NC(=O)[C@@H](CO)NS(=O)(=O)c1cccc2ccccc12)C(=O)NC(Cc1ccc(N=C(N)N)cc1)P(=O)(Oc1ccccc1)Oc1ccccc1` (some centres undefined), the IC50 in [1] came out at 0.0058 µM; on Plasminogen it was 0.99 µM; in assay [2], 4.4 µM; against Coagulation factor X, 96 µM; on Prothrombin, 6 µM.
`C[C@H](NC(=O)[C@@H](CO)NS(=O)(=O)c1ccccc1)C(=O)NC(Cc1ccc(NC(=N)N)cc1)P(=O)(Oc1ccccc1)Oc1ccccc1` (some centres undefined): the IC50 was determined as 0.0026 µM in [1]; 1.9 µM on Plasminogen; 3.1 µM in assay [2]; 0.16 µM in [3]; 4.9 µM on Prothrombin. In [4], this molecule showed an inhibition of 64%. In addition, the Selectivity index was determined as 1200 in the assay listed under Homo sapiens [5], 740 in the assay listed under Homo sapiens [6], 1900 in assay [7] and 60 in assay [8].
At Coagulation factor X, `C[C@H](NC(=O)[C@@H](CO)NC(=O)OCc1ccccc1)C(=O)NC(CCCNC(=N)N)P(=O)(Oc1ccccc1)Oc1ccccc1` (some centres undefined) registered an IC50 of 65 µM.
For `C[C@H](NC(=O)[C@@H](CO)NC(=O)c1cccs1)C(=O)NC(Cc1ccc(NC(=N)N)cc1)P(=O)(Oc1ccccc1)Oc1ccccc1` (some centres undefined), the Selectivity index in the assay listed under Homo sapiens [5] turned out to be 1900; in the assay filed under Homo sapiens [6], 1400; in assay [7], 5000; in [8] it was 40.
Take `C[C@H](NC(=O)[C@@H](CO)NS(=O)(=O)c1ccc(C#N)cc1)C(=O)NC(Cc1ccc(NC(=N)N)cc1)P(=O)(Oc1ccccc1)Oc1ccccc1` (some centres undefined): in [3], the IC50 was 0.44 µM. Besides, in assay [4], the inhibition was found to be 53%. Further, the Selectivity index in the assay filed under Homo sapiens [5] amounted to 1100; in the assay filed under Homo sapiens [6], 145; in [7], 1200; in assay [8], 70.
